Measured values published in the RNAGym collection of RNA variant scans (doi:10.1126/science.aae0568).
Variants at the floor of the assay were thinned out.

B1: tRNA (parent)
chain: GUUCCGUUGGCGUAAUGGUAACGCGUCUCCCUCCUAAGGAGAAGACUGCGGGUUCGAGUCCCGUACGGAACG

Variants of: B1
Test: yeast fitness relative to wild type (ratio to wild type); higher = fitter; tRNA-Arg(CCU), competitive growth, 37 C, YPD
How it was run: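 The tRNA-Arg(CCU) gene variants were made by chemical synthesis with a 3% per-site mutation rate at 69 sites and inserted at the native genomic locus of Saccharomyces cerevisiae. After pooling, the strains were competed in YPD at 37°C for 24 hours in six parallel replicates. Gene amplicons from the start population and each end population were read by 100-nucleotide paired-end sequencing, and Darwinian fitness relative to wild type was taken from genotype frequency changes. Genotypes needed ≥ 100 starting reads, and estimates < 0.5 were set to 0.5.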
With C27G C34G A37U the yeast fitness was ≤ 0.5. In the case of A15C G50A C60G U64G, the yeast fitness is reported as ≤ 0.5. With G10A C62U the yeast fitness was 0.843. With C5G U8G A20C the yeast fitness was ≤ 0.5. For C5A G23C A65G, the yeast fitness was 0.532. In the case of U19C C24G A37U U54G U64A, the yeast fitness is reported as ≤ 0.5. A21U A40C gave a yeast fitness of 0.727. Variant C4G U59C has a yeast fitness of 0.771. With A14U C49U the yeast fitness was 0.629. With C5U G18A C30A G58A the yeast fitness was ≤ 0.5. For U2G C22A G25A G56A, the yeast fitness was ≤ 0.5. In the case of C4A C55G C61U, the yeast fitness is reported as ≤ 0.5. For C29U G50C A70G, the yeast fitness was ≤ 0.5. Variant C5A A40G C49G has a yeast fitness of 0.569. With A15C G39A A57G C66U the yeast fitness was ≤ 0.5. Work on C5G G44U yielded a yeast fitness of 0.626. In the case of U26C A42G G67U, the yeast fitness is reported as 0.647. C5U A45G G67A gave a yeast fitness of 0.743. Work on U8C C27G A42G C60U U64A C66A G68A A69G yielded a yeast fitness of 0.543. Work on G23C A36G yielded a yeast fitness of 0.625. In the case of C4A U26G C29G U47G U59G, the yeast fitness is reported as ≤ 0.5. With U54C C62U the yeast fitness was 0.815. C4A C60U gave a yeast fitness of 0.825. In the case of G17A A21C A42C, the yeast fitness is reported as ≤ 0.5. For C31A C34U U54C A69C, the yeast fitness was ≤ 0.5. In the case of U8C G41A A65G, the yeast fitness is reported as 0.63. In the case of C5U U7G C24U C34G A37C A42U C66U, the yeast fitness is reported as ≤ 0.5. With C5A U8C C11U C31A A37U G67C the yeast fitness was ≤ 0.5. For U7C C33U G67A, the yeast fitness was ≤ 0.5. With C11G G18A G23A C60G the yeast fitness was ≤ 0.5. In the case of C24A A40G C66U, the yeast fitness is reported as ≤ 0.5. With G9C A15C C34G C66A A69C the yeast fitness was ≤ 0.5. With U32A A42C C61G C66G the yeast fitness was 0.554. U3C G58A showed a yeast fitness of 0.922. Work on A43C A70G yielded a yeast fitness of 1.05. With C5U C22U C33U G67A the yeast fitness was ≤ 0.5. Variant A37G A45G has a yeast fitness of 0.707. U54G A69U gave a yeast fitness of 0.648. In the case of A14U C49A G68A, the yeast fitness is reported as ≤ 0.5. U47A A69C showed a yeast fitness of 0.82. For C22G C34U A43C A69U, the yeast fitness was ≤ 0.5. C22G C27G U59C C62U G68U showed a yeast fitness of 0.529. With A15G G39C A69C the yeast fitness was 0.624. For C33A G39A A40U C55U C62U, the yeast fitness was ≤ 0.5. With U8C A40U A69U the yeast fitness was 0.75. For A15G U16G G39A A45C C61A, the yeast fitness was ≤ 0.5. For G9C A15U U16C A36U, the yeast fitness was ≤ 0.5. For C4U G10A U28A, the yeast fitness was ≤ 0.5. With G9A C27G A40G G52A the yeast fitness was ≤ 0.5. Variant U2A C4A C5G A36G has a yeast fitness of 0.524. C5U C61A gave a yeast fitness of 0.612. In the case of C22U C62G A69U, the yeast fitness is reported as 0.586. C22U A43C C46A showed a yeast fitness of 0.626. With C27U C31G A43C C49G G52C U59A G68A the yeast fitness was ≤ 0.5. In the case of G6A A21C U47A G68A, the yeast fitness is reported as ≤ 0.5. For C62U A65C A70C, the yeast fitness was 0.619. In the case of G18C C29U C34U A36G G58C, the yeast fitness is reported as ≤ 0.5. With C4U U8A U13C U35C C46A the yeast fitness was ≤ 0.5. For A36C G48C, the yeast fitness was ≤ 0.5. A15G G18A A69U gave a yeast fitness of 0.648. With G50A G68A the yeast fitness was 0.915. With U8G C34U A40G C46A the yeast fitness was ≤ 0.5. With U8C G12C C61A G67A the yeast fitness was ≤ 0.5. In the case of C11U G12C, the yeast fitness is reported as 0.75. For G10C A43U G63C C66A, the yeast fitness was ≤ 0.5. In the case of U8C U19C C55G A70C, the yeast fitness is reported as ≤ 0.5. For A65U C66U, the yeast fitness was 0.818. G18C U47C gave a yeast fitness of 0.658. In the case of C4A C5U C22U C34A C61G, the yeast fitness is reported as ≤ 0.5. For C4G C22U C30A C34U G38C, the yeast fitness was ≤ 0.5. In the case of A21C C34U U64A, the yeast fitness is reported as ≤ 0.5. C22G C30G C33G A37U C61G showed a yeast fitness of 0.683. With C24G G48A the yeast fitness was 0.588. For U7C A37C C60G A65U A70C, the yeast fitness was 0.569. With G25A A42G G44C C49G A70U the yeast fitness was ≤ 0.5. Work on C4A G12C yielded a yeast fitness of 0.679. For U2C U35A, the yeast fitness was 0.62. Work on G25A A37C A69U yielded a yeast fitness of 0.684. U3G A45G U54C gave a yeast fitness of 0.678. In the case of C4U A20U A40U G52A A69U, the yeast fitness is reported as ≤ 0.5. For U28A C34U G41C G51A U53A U59C A70U, the yeast fitness was ≤ 0.5. In the case of U2G G25C C27G C34U U35A G38A U59A, the yeast fitness is reported as ≤ 0.5. With C30A A42U C55G the yeast fitness was ≤ 0.5. C4G C24G gave a yeast fitness of 0.617. With U2A U7A A15U the yeast fitness was ≤ 0.5. Work on C5U U7C U26A yielded a yeast fitness of 0.677. Work on G6C C22U C30A C49U G52C yielded a yeast fitness of 0.683. A15C C27A gave a yeast fitness of 0.554. In the case of U13C U32C A40G, the yeast fitness is reported as ≤ 0.5. In the case of G51C A65C C66U, the yeast fitness is reported as ≤ 0.5. For A15U A20G C30A G63C, the yeast fitness was ≤ 0.5. With U2A U7G the yeast fitness was 0.847. In the case of G6A C11G, the yeast fitness is reported as 0.738. With G9A A15C G58C the yeast fitness was 0.581. With U13A U28C the yeast fitness was 0.992. In the case of G39A U53A C62G C66U, the yeast fitness is reported as ≤ 0.5. In the case of A36C A65U, the yeast fitness is reported as 0.667. With C29G U32C A40U C61U C66U the yeast fitness was ≤ 0.5. Variant A40C G68U has a yeast fitness of 0.788. For U7G A21G U26C C31A G38C, the yeast fitness was ≤ 0.5. In the case of C22A C30U C31G C61U A69C, the yeast fitness is reported as ≤ 0.5. A37C G56C gave a yeast fitness of 0.6. Work on C4U C5G C66U yielded a yeast fitness of 0.564. With C31G A37C G52C C61A C66U the yeast fitness was 0.527. With C22A C31G G41C G63C A70U the yeast fitness was ≤ 0.5. In the case of U3C G25C C33G C61G, the yeast fitness is reported as ≤ 0.5. Work on C5U C11U A20U yielded a yeast fitness of 0.561. For U2G C4A C22U U28G A42U C61U, the yeast fitness was ≤ 0.5. For A15G A36G G56U C62U, the yeast fitness was ≤ 0.5. G10A U16C showed a yeast fitness of 0.777. With U7C G41A A42C G50C G67C the yeast fitness was ≤ 0.5. For C5G G48A, the yeast fitness was 0.978. With G6A C34U the yeast fitness was 0.65. Work on C4G G56A yielded a yeast fitness of 0.927. In the case of C5G C22A A37G, the yeast fitness is reported as ≤ 0.5. In the case of G23C U54C C66U, the yeast fitness is reported as ≤ 0.5. For C5A G25C C66G, the yeast fitness was ≤ 0.5. For C11G A15C, the yeast fitness was 0.528. With G18C C24A A36U the yeast fitness was ≤ 0.5. With A15U G63A A69C the yeast fitness was 0.539. Work on G9A C24G C34G yielded a yeast fitness of 0.633. Work on C11U G44A C49U yielded a yeast fitness of 0.81. For G10A C27U A40C U47A G48C, the yeast fitness was 0.585. In the case of U8A C24U C31G, the yeast fitness is reported as ≤ 0.5. In the case of C27G A36U U53A, the yeast fitness is reported as ≤ 0.5. In the case of U7C A37G C49A, the yeast fitness is reported as ≤ 0.5. For G6A C30G G67C A69G, the yeast fitness was ≤ 0.5. With U28C A37U A40U C49G A57U G68C A70G the yeast fitness was 0.624. In the case of C5A U7A A21G, the yeast fitness is reported as ≤ 0.5. For C5U U28C C29U G63C A65U, the yeast fitness was ≤ 0.5. Work on C27U A43U yielded a yeast fitness of 1.06. Variant U7A G17A has a yeast fitness of 0.731. With C5G A20C C33U C62G the yeast fitness was ≤ 0.5. With C4G G38A the yeast fitness was 0.692. For G17C A20U C66A, the yeast fitness was ≤ 0.5. With U8C U32C the yeast fitness was 0.81. With C4U U64C the yeast fitness was 0.962. For G10C C46U C62U, the yeast fitness was ≤ 0.5. For C29U C31U U54G A65U A69U, the yeast fitness was ≤ 0.5. For G38C A43U A45G, the yeast fitness was ≤ 0.5. In the case of U8G C49G U53C C60A A69U, the yeast fitness is reported as ≤ 0.5. With G10C C22G C29A C46U A65C the yeast fitness was 0.538. Work on A20G A42C A70G yielded a yeast fitness of 0.629. In the case of U13A A69C, the yeast fitness is reported as 0.988. G50A U64C gave a yeast fitness of 0.966. In the case of U7G C29A C34A C62A, the yeast fitness is reported as ≤ 0.5. For U7G G39C A57G, the yeast fitness was ≤ 0.5. A15G G17A G48A showed a yeast fitness of 0.681. In the case of C4U G10A A43U C55G G56A, the yeast fitness is reported as ≤ 0.5. For C4U C11U C22G C61A, the yeast fitness was ≤ 0.5. With G6A C11A A36G C61U C66U the yeast fitness was ≤ 0.5. With C5A U16G A21C C24U C30A U59G the yeast fitness was ≤ 0.5. With U32A G63A the yeast fitness was 0.748. For C4G G18C G68A, the yeast fitness was ≤ 0.5. For G12A A57G A69C, the yeast fitness was ≤ 0.5. In the case of C46G G48A, the yeast fitness is reported as 0.998. Work on A36C G63A yielded a yeast fitness of 0.704. Variant A57U C62A has a yeast fitness of 0.629. In the case of C5G C31U G41C A43C C60G, the yeast fitness is reported as ≤ 0.5. Variant A21G U59C has a yeast fitness of 0.883. Work on U13G A42C yielded a yeast fitness of 1. In the case of G9A G10A U28A G39A G48A C61G C66G, the yeast fitness is reported as ≤ 0.5. G6C G56A G67A gave a yeast fitness of 0.588. For U7A G44C G63A, the yeast fitness was ≤ 0.5. Work on A21G U26C G48C yielded a yeast fitness of 0.615. U3G C66U gave a yeast fitness of 0.699. C5U U7C C30A A42C gave a yeast fitness of 0.583.
